This note sets out measurements from ChEMBL document CHEMBL3243955, “A novel synthesis and biological activity of several 5-halo-5'-amino analogues of deoxyribopyrimidine nucleosides” (J Med Chem, 1978).

The subject of series [1] is Human alphaherpesvirus 1. Put plainly: Antiviral activity against HSV1 CL101 infected in African green monkey Vero cells assessed as plaque forming unit at 400 uM after 40 hrs relative to control. Particulars: Human alphaherpesvirus 1, CL101, Vero. It is filed as functional. Put shortly: (§1)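 After 1 h adsorption at 37 °C, the inoculum was removed and cells washed with PBS. Compound was added in serum-supplemented medium and cultures incubated 40 h at 37 °C. Virus was released by one freeze–thaw and titrated by plaque assay on Vero cells. Percent inhibition was pfu relative to drug-free cultures.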

The nature of series [2]: Cytotoxicity against African green monkey Vero cells at 0.1 uM after 3 days by haemocytometry. In kind it is cell-based. As to conditions: chlorocebus sabaeus, read-out: INH. Put shortly:
(§2)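 Uninfected Vero cells were seeded at 0.1 confluency in Dulbecco's medium with 10% fetal calf serum and incubated 1 day at 37 °C in 5% CO2. Compound was then added in growth medium. Duplicate flasks were harvested at once and then daily for 3 days by trypsin (0.125%)/EDTA (0.02%) for 15 min at 37 °C, dispersed, and stained with trypan blue. Cells were counted by haemocytometer.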

Series [3] has as its system CCRF S-180. Put plainly: Cytotoxicity against mouse S180 cells at 0.1 uM after 18 to 42 hrs relative to control. It is filed as functional. The procedure, abridged: (§3)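 Mouse sarcoma 180 suspension cultures in Fischer's medium with 10% horse serum, 37 °C, humidified 5% CO2 (generation time ~18 h). Compound was added to exponential-phase cells at ~2 × 10⁴ cells/mL. Increase in cell number was measured after 18 and 42 h. Percent inhibition was calculated relative to drug-free control.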

Series [4] relates to CCRF S-180. Put plainly: Cytotoxicity against mouse S180 cells at 0.01 after 18 to 42 hrs relative to control. It is filed as functional. Put shortly: as §3
Series [5] in a line: (§4) Cytotoxicity against African green monkey Vero cells at 400 uM after 3 days by haemocytometry. Particulars: chlorocebus sabaeus, Vero cells; read-out: INH. In kind it is cell-based. Put shortly: as §2
The subject of series [6] is CCRF S-180. Put plainly: Cytotoxicity against mouse S180 cells at 400 uM after 18 to 42 hrs relative to control. It is filed as functional. The procedure, abridged:
as §3

Series [7] deals with Vero. Kind of series: Cytotoxicity against African green monkey Vero cells at 0.01 uM after 3 days by haemocytometry. It is filed as cell-based. Particulars: chlorocebus sabaeus, 72 h. The procedure, abridged:
as §2

Series [8] concerns Vero. The series is described as §4. It is filed as cell-based. As to conditions: chlorocebus sabaeus, vero, 72 h, 400 µM. Put shortly:
as §2

Series [9] concerns CCRF S-180. Kind of series: Cytotoxicity against mouse S180 cells at 1600 uM after 18 to 42 hrs relative to control. In kind it is functional, cell-based. Put shortly: as §3
For series [10], the system named is Vero. Put plainly: Cytotoxicity against African green monkey Vero cells at 1600 uM after 3 days by haemocytometry. In kind it is cell-based. As to conditions: chlorocebus sabaeus, 72 h. The procedure, abridged:
as §2

Series [11] deals with Vero. Kind of series: Cytotoxicity against African green monkey Vero cells at 200 uM after 3 days by haemocytometry. It is filed as cell-based. As to conditions: chlorocebus sabaeus, 72 h.
Series [12] has as its system CCRF S-180. Kind of series: Cytotoxicity against mouse S180 cells at 200 uM after 18 to 42 hrs relative to control. In kind it is functional, cell-based. The procedure, abridged: as §3
Series [13] deals with Human alphaherpesvirus 1. Kind of series: Antiviral activity against HSV1 CL101 infected in African green monkey Vero cells assessed as plaque forming unit at 200 uM after 40 hrs relative to control. It is filed as functional. As to conditions: Human alphaherpesvirus 1, CL101, Vero. Put shortly:
as §1

Series [14] deals with Vero. Put plainly: Cytotoxicity against African green monkey Vero cells at 800 uM after 3 days by haemocytometry. It is filed as cell-based. Particulars: chlorocebus sabaeus, 72 h. The procedure, abridged: as §2
Series [15] concerns Human alphaherpesvirus 1. Kind of series: Antiviral activity against HSV1 CL101 infected in African green monkey Vero cells assessed as plaque forming unit at 50 uM after 40 hrs relative to control. It is filed as functional. Particulars: Human alphaherpesvirus 1, CL101, Vero. The procedure, abridged: as §1
In series [16] the test system is Vero. Kind of series: (§5) Cytotoxicity against African green monkey Vero cells at 50 uM after 3 days by haemocytometry. In kind it is cell-based. Particulars: chlorocebus sabaeus, vero, 72 h, 50 µM. Put shortly: as §2
Series [17] has as its system CCRF S-180. Kind of series: Cytotoxicity against mouse S180 cells at 1 uM after 18 to 42 hrs relative to control. It is filed as functional. The procedure, abridged:
as §3

Series [18] has as its system Human alphaherpesvirus 1. Put plainly: Antiviral activity against HSV1 CL101 infected in African green monkey Vero cells assessed as plaque forming unit at 1 uM after 40 hrs relative to control. It is filed as functional, organism-based. Put shortly: as §1
Series [19] relates to Vero. Put plainly: Cytotoxicity against African green monkey Vero cells at 1 uM after 3 days by haemocytometry. In kind it is cell-based. Particulars: chlorocebus sabaeus, 72 h. Put shortly:
as §2

A short description of series [20]: as §5. In kind it is cell-based. Particulars: chlorocebus sabaeus, Vero cells; read-out: INH. The procedure, abridged: as §2
Series [21] relates to CCRF S-180. Kind of series: Cytotoxicity against mouse S180 cells at 50 uM after 18 to 42 hrs relative to control. It is filed as functional. Put shortly:
as §3

Structures are written as SMILES. The source made the active and inactive calls. No cut-off for these calls is given here.

With `O=c1[nH]c(=O)n([C@H]2C[C@H](O)[C@@H](CO)O2)cc1F` [FLOXURIDINE], the results for the inhibition at 400 µM in [1] and in series [6] were 84.3% and 100%, respectively. Further, in series [2], the cytotoxicity at 72 h, 0.1 µM was found to be 100%. The inhibition (commonly the change of the read-out against control, counted positive when it falls) at 0.1 µM in series [3] was 100%. Also, the “inhibition (INH)” value in [4] turned out to be 100%. Besides, the cytotoxicity at 72 h, 400 µM in series [5] is 100%. In addition, the Activity entry in [7] was “Non-toxic”.
As for `NC[C@H]1O[C@@H](n2cc(Cl)c(O)nc2=O)C[C@@H]1O`, the inhibition at 400 µM in series [1] is 74.3%. Also, the Activity result in [8] is reported as “Non-toxic”. For the same molecule, the inhibition result in [6] was “inactive”.
As for `NC[C@H]1O[C@@H](n2cc(I)c(N)nc2=O)C[C@@H]1O`, the inhibition at 400 µM in series [1] is 92.8%. Further, the inhibition result in series [9] and in [6] was “inactive” each time. The Activity result in series [10] and in series [8] was “Non-toxic” in each case.
As for `[N-]=[N+]=NC[C@H]1O[C@@H](n2cc(I)c(N)nc2=O)C[C@@H]1O`, the Activity entry in series [11] is on record as “Non-toxic”. Besides, in series [12], the inhibition result was “inactive”. For the same molecule, in [13], the inhibition at 200 µM turned out to be 37.5%.
Consider `Nc1nc(=O)n([C@H]2C[C@H](O)[C@@H](CO)O2)cc1I` [IBACITABINE], for which the Activity entry in series [14] and in series [16] was “Non-toxic” throughout. Besides, the inhibition at 50 µM in series [15] turned out to be 99.5%.
`NC[C@H]1O[C@@H](n2cc(F)c(=O)[nH]c2=O)C[C@@H]1O`: the inhibition at 400 µM came out at 85.6% in series [1] and 100% in [6]. Besides, in [5], the cytotoxicity at 72 h, 400 µM is 100%. This molecule also yielded an inhibition at 1 µM in [17] of 100%. Moreover, the inhibition entry in series [18] was “inactive”. Also, in series [19], the Activity result was “Non-toxic”.
Consider `NC[C@H]1O[C@@H](n2cc(Br)c(O)nc2=O)C[C@@H]1O`, for which the Activity entry in series [11] is recorded as “Non-toxic”. For the same molecule, the inhibition entry in series [12] was “inactive”. In [13], the inhibition at 200 µM was 86.2%.
Consider `[N-]=[N+]=NC[C@H]1O[C@@H](n2cc(F)c(O)nc2=O)C[C@@H]1O`, for which the figures for the inhibition at 400 µM in series [1] and in [6] were 5% and 100%, respectively. The cytotoxicity at 72 h, 400 µM in [5] turned out to be 100%.
`O=c1[nH]c(=O)n([C@H]2C[C@H](O)[C@@H](CO)O2)cc1I` [IDOXURIDINE]: the inhibition at 50 µM worked out at 99.5% in series [15] and 100% in series [21]. In series [20], the cytotoxicity at 72 h, 50 µM amounted to 100%.
